Results taken from ChEMBL document CHEMBL1140231, “Design, synthesis, and evaluation of tricyclic, conformationally constrained small-molecule mimetics of second mitochondria-derived activator of caspases” (J Med Chem, 2008).
The source made the active and inactive calls. The rule behind the calls is not given here.

How the values were obtained:
MDA-MB-231 [1] = assay: Induction of cell death in human MDA-MB-231 cells at 1 uM after 48 hrs by trypan blue assay; type: functional
Outline: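 MDA-MB-231 breast cancer cells exposed to compound for 48 hours. Viability scored by trypan blue exclusion. Read-out is percentage of cells dead.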

MDA-MB-231 [2] = assay: Induction of cell death in human MDA-MB-231 cells after 48 hrs by trypan blue assay; type: functional, cell-based
Outline: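 MDA-MB-231 breast cancer cells exposed to a range of compound concentrations for 48 hours; viability scored by trypan blue exclusion; percent dead cells reported.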

MDA-MB-231 [3] = assay: Induction of poly(ADP-ribose) polymerase cleavage in human MDA-MB-231 cells within 24 hrs by Western blot analysis; type: functional, cell-based
Outline: (§1)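 MDA-MB-231 breast cancer cells exposed to a range of concentrations for 24 hours; lysate proteins probed by Western blot with specific antibodies against cIAP-1, caspase-8, and pro- and cleaved PARP.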

MDA-MB-231 [4] = assay: Induction of degradation of cIAP1 in human MDA-MB-231 cells upto 100 nM after 24 hrs by Western blot analysis; type: functional, cell-based; outline: as §1
MDA-MB-231 [5] = assay: Induction of caspase 8 processing in human MDA-MB-231 cells within 24 hrs by Western blot analysis; type: functional, cell-based; outline: as §1
MDA-MB-231 [6] = assay: Induction of degradation of cIAP1 in human MDA-MB-231 cells after 24 hrs by Western blot analysis; type: functional, cell-based; outline: as §1
MDA-MB-231 [7] = assay: Growth inhibition of human MDA-MB-231 cells after 4 days by WST8 assay; settings: MDA-MB-231, 96 h

**Q.** Which Activity (MDA-MB-231 [1]) does the source give for `CN[C@@H](C)C(=O)N[C@H]1Cc2ccccc2[C@H]2CC[C@@H](C(=O)N[C@@H]3CCCc4ccccc43)N2C1=O` here?
**A.** Its Activity is 75%.

**Q.** What about the Activity (MDA-MB-231 [2]) of the same compound?
**A.** The Activity was “Dose-dependent effect”.

**Q.** What about the Activity (MDA-MB-231 [3]) of the same compound?
**A.** Its Activity is “Dose-dependent effect”.

**Q.** What about the Activity (MDA-MB-231 [4]) of the same compound?
**A.** The Activity was “Active”.

**Q.** What about the Activity (MDA-MB-231 [5]) of the same compound?
**A.** The Activity was “Dose-dependent effect”.

**Q.** What about the Activity (MDA-MB-231 [6]) of the same compound?
**A.** The Activity was “Active”.

**Q.** How did the Activity (MDA-MB-231 [1]) turn out when `CN[C@@H](C)C(=O)N[C@H]1Cc2ccccc2[C@H]2CCC[C@@H](C(=O)NC(c3ccccc3)c3ccccc3)N2C1=O` was run?
**A.** Its Activity is less than 20%.

**Q.** What about the Activity (MDA-MB-231 [2]) of the same compound?
**A.** The Activity was “Dose-dependent effect”.

**Q.** What about the IC50 (MDA-MB-231 [7]) of the same compound?
**A.** Its IC50 is 1370 nM.

**Q.** What about the Activity (MDA-MB-231 [6]) of the same compound?
**A.** Its Activity is “Active”.

**Q.** For `CN[C@@H](C)C(=O)N[C@H]1Cc2ccccc2[C@H]2CC[C@@H](C(=O)NC(c3ccccc3)c3ccccc3)N2C1=O`, which Activity (MDA-MB-231 [2]) is on record?
**A.** The Activity was “Dose-dependent effect”.

**Q.** And the Activity (MDA-MB-231 [6])?
**A.** The Activity was “Active”.
